# Results reported in PMC5059843 (Molecular pharmaceutics, 2016).
# “And” between values parts separate entries of the source, which are not always exact repeats. Equal entries are not always repeated. Where two headings read alike, the source gives them in different places.
# Tests used:
# [1] = biological target: T1, CYP3A4 (Homo sapiens, UniProt P08684); assay: Stopped-flow binding kinetics of ligand to purified CYP3A4; details: for k2: dissociation rate from KS=k2/k1
# [2] = biological target: T1, CYP3A4; assay: Spectral MIC formation in CYP3A4 baculosomes, SVD and kinetic modeling; format: biochemical
# [3] = biological target: T1, CYP3A4; format: biochemical
# [4] = biological target: T1, CYP3A4; assay: In vitro TDI assay in pooled HLM; format: biochemical
# [5] = system: rat CYP3A; format: biochemical
# [6] = Rat plasma equilibrium dialysis; format: in vitro ADME; details: pH 7.4
# In short: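 Rat plasma spiked with test compound to a final 2 μM. Dialysed in a 96-well equilibrium dialyser, plasma on one side and blank phosphate buffer (pH 7.4) on the other. Incubated 20 h at 37 °C under 5% CO2. The unbound fraction was determined from the two sides.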
# [7] = Rat pharmacokinetics of PPT alone; format: in vivo
# [8] = 3A4 baculosomes, Figure 3 scheme
# [9] = baculosomes, end of kinetic experiment (~30 min), 100 μM PPT
# T1 sequence (P08684 whole entry): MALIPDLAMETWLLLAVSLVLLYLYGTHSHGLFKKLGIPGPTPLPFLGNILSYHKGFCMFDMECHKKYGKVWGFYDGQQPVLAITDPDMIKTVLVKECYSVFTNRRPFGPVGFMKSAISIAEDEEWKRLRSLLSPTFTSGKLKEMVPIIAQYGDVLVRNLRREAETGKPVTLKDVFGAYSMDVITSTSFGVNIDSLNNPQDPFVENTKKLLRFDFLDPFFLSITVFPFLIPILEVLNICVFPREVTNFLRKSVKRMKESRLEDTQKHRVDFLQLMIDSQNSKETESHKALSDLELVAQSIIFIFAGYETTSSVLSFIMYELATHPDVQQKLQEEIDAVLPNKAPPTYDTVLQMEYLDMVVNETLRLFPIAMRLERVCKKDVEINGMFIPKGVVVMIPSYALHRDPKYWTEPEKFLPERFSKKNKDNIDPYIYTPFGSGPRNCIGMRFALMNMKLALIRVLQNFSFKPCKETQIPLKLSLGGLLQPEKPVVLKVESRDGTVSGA
smiles,measurement,setting,value
"COc1cc([C@@H]2c3cc4c(cc3[C@H](O)[C@H]3COC(=O)[C@H]23)OCO4)cc(OC)c1OC [PPT, Podophyllotoxin]",k2,[1]; used for 3A4 baculosomes model,10600 min⁻¹
same,k2,[1]; used for HLM model,10600 min⁻¹
same,experimentally determined on-rate (k1) used in the TDI model,[1]; fixed in the TDI model fitting,270 µM/s
same,k1,"[1]; from binding kinetic experiment, used for HLM model",1080 min⁻¹
same,k3 (Fe3+:carbene formation),"[2]; 3A4 baculosomes, 100 μM PPT, Figure 3 scheme, footnote b: fixed value",1.8 min⁻¹
same,"k4 (carbene release, enzyme regeneration)",[2]; [8],0.0780 ± 0.0186 min⁻¹
same,k5 (reduction to Fe2+:carbene),[2]; [8],0.0804 ± 0.0228 min⁻¹
same,k6 (P420 formation from EI),[2]; [8],0.1224 ± 0.0252 min⁻¹
same,k7 (P420 degradation),[2]; [8],0.0636 ± 0.0048 min⁻¹
same,fraction of total P450 as free P450,[2]; [9],15.0 ± 0.8%
same,fraction of total P450 in the inactivated form (Fe2+:carbene),[2]; [9],52.0 ± 5.8%
same,"enzyme regeneration through carbene release, baculosomes versus HLM",[2]; faster in baculosomes than in HLM,about 3 fold
same,"k4 (carbene release, enzyme regeneration)","[3]; HLM, Figure 3 scheme",0.0195 ± 0.000 min⁻¹
same,k6 (P420 formation from EI),"[3]; HLM, Figure 3 scheme",0.0506 ± 0.0401 min⁻¹
same,k7 (P420 degradation),"[3]; HLM, Figure 3 scheme",0 min⁻¹
same,k3 (Fe3+:carbene formation),"[3]; HLM, Figure 3 scheme, listed as carries footnote b: fixed value",1.134 ± 0.156 min⁻¹
same,fraction of cytochrome P450 in the Fe2+:carbene form,"[3]; HLM, end of the experiments",17.2 ± 2.2%
same,fraction of cytochrome P450 in the P420 form,"[3]; HLM, end of the experiments",24.0 ± 2.1%
same,fraction of cytochrome P450 in the free form,"[3]; HLM, end of the experiments",40.7 ± 7.3%
same,net rate constant for Fe2+:carbene formation (enzyme inactivation),[3]; spectral MIC formation experiments in HLM,0.020 min⁻¹
same,k3,[4]; Q model,95.3 ± 1.7 min⁻¹
same,k5,[4]; Q model,3.89e+07 ± 1.63e+07 M⁻¹ s⁻¹
same,k7,[4]; Q model,0.23 ± 0.07 min⁻¹
same,k8,[4]; Q model,0.081 ± 0.012 min⁻¹
same,k10,[4]; Q model,0.011 ± 0.001 min⁻¹
same,α,[4]; Q model,0.21 ± 0.08
same,k5,[4]; QI model,5.618e+07 ± 2.612e+07 M⁻¹ s⁻¹
same,k8,[4]; QI model,0.15 ± 0.04 min⁻¹
same,k9,[4]; QI model,0.011 ± 0.001 min⁻¹
same,k10,[4]; QI model,0.017 ± 006 min⁻¹
same,α,[4]; QI model,0.16 ± 0.07
same,k3,"[4]; QI model (ESI-QI scheme, Figure 5a)",94.9 ± 1.6 min⁻¹
same,k7,"[4]; QI model, Fe3+:carbene formation",0.50 ± 0.23 min⁻¹
same,k6/KI2,[5],6.1e+07 ± 1.68e+07 M⁻¹ s⁻¹
same,k7,[5],0.12 ± 0.02 min⁻¹ and 0.11 ± 0.02 min⁻¹
same,"fraction unbound at 20 h, 2 μM",[6],0.044 ± 0.006
same,"mean Cmax,unbound","[7]; PPT alone, 2-compartmental model",0.17 µM
same,Cmax,"[7]; male, Sprague-Dawley, plasma",3.94 µM
same,half-life,"[7]; male, Sprague-Dawley, plasma",37 min
